Activity data for 4 compounds are collected here from ChEMBL document CHEMBL1142624, “Nematicidal constituents of the aerial parts of Lantana camara” (2000).

Assay type in all cases: functional
Test [1] has as its system Meloidogyne incognita. Put plainly: Nematicidal activity against Meloidogyne incognita assessed as larval mortality at 1% drug concentration after 24 hrs. An outline of the steps: (§1)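 Larvae were held in Petri dishes with test solutions diluted from stock to 1.0%, alongside a furadan standard and a distilled water control, at 28 ± 2 °C for up to 72 h. Each treatment was replicated twice. At 24, 48 and 72 h, one dish per treatment was scored for mortality under a stereomicroscope. Immobility was confirmed as irreversible by transfer to distilled water. Percent mortality was averaged over three replicates.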

Test [2] concerns Meloidogyne incognita. Put plainly: Nematicidal activity against Meloidogyne incognita assessed as larval mortality at 1% drug concentration after 48 hrs. An outline of the steps: as §1
The subject of test [3] is Meloidogyne incognita. Put plainly: Nematicidal activity against Meloidogyne incognita assessed as larval mortality at 1% drug concentration after 72 hrs. An outline of the steps:
as §1

On to `COc1ccc(-c2cc(=O)c3c(O)c(OC)c(O[C@@H]4O[C@H](CO)[C@@H](O)[C@H](O)[C@H]4O)cc3o2)cc1` [LINAROSIDE], for which the Activity in test [1] was found to be 85%; in test [2] it was 90%; in test [3], 90%.
For the compound `COc1ccc(-c2cc(=O)c3c(O)c(OC)c(O[C@@H]4O[C@H](COC(C)=O)[C@@H](O)[C@H](O)[C@H]4O)cc3o2)cc1` [LANTANONE], the results for the Activity in test [1], in test [2] and in test [3] were 90%, 95% and 95%, respectively.
`CC(=O)O[C@@H]1C[C@@H](C)[C@H](C)[C@H]2C3=CC[C@@H]4[C@]56CC[C@@](O)(OC5)C(C)(C)C6CC[C@@]4(C)[C@]3(C)CC[C@]21C(=O)O` (some centres not stated) [CAMARINIC ACID]: the Activity in test [1], in test [2] and in test [3] was 100% in each case.
In the case of `CNC(=O)Oc1cccc2c1OC(C)(C)C2` [CARBOFURAN], the Activity in test [1], in test [2] and in test [3] was 100% in each case.
